This is an account of results in PMC4858174 (Innate immunity, 2015).

The test system of test [1] is C3a receptor. Nature of the test: C3a-induced degranulation, LAD2 cells. The test is classed as cell-based, human. Conditions: LPS 1 and 10 μg/ml, C3a 10 nM, three experiments. A digest of the protocol:
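LAD2 cells (5 × 10^3 per well) in HEPES buffer with 0.1% BSA were pre-treated with buffer or E. coli LPS, then stimulated. Percent β-hexosaminidase release was taken against unstimulated cells lysed in 0.1% Triton X-100. Mean ± SEM, three experiments; two-way ANOVA with Bonferroni.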

Test [2] deals with C3a receptor. The test can be described thus: C3a-induced Ca2+ mobilization, LAD2 cells. The test is classed as cell-based, human. In short, it runs like this: (§1)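 LAD2 cells, kept in StemPro-34 with 100 ng/ml hSCF, were loaded with indo-1 AM (1 μM) for 30 min at room temperature. They were washed and resuspended in HEPES-buffered saline at 0.2 × 10^6 cells per run. E. coli LPS (serotype R515) was given as a 2 min pre-incubation or premixed with the peptide, followed by C3a. Fluorescence was read at excitation 355 nm and emission 410 nm. Traces are representative of three experiments.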

For test [3], the system named is LAD2 cells endogenously expressing MrgX2. Nature of the test: Degranulation. The test is classed as cell-based, human. The note with it: for effect of E. coli-LPS on HDP-induced mast cell degranulation (summary): Discussion summary.
The next test deals with macrophages. Conditions: cited from earlier work.
Test [4] relates to LAD2 cells endogenously expressing MrgX2. Nature of the test: Ca2+ mobilization, LAD2 cells. The test is classed as cell-based, human. Conditions: for effect of E. coli-LPS on HDP-induced Ca2+ mobilization (summary): Discussion summary. A digest of the protocol:
as §1
A general note: Calcium flux is commonly read through the fluorescence of an indicator in the cells.

The test system of test [5] is untransfected RBL-2H3 cells, which do not express MrgX2. Conditions: no MrgX2; cited from earlier work.
Test [6] shares this test system. The note with it: no MrgX2; cited from earlier work. The source holds these as a separate data set.

No end group written: not given here.

Turning to “C3a: anaphylatoxin C3a; native complement C3a from Complement Technology”, the “effect of E. coli-LPS on C3a-induced degranulation” value in the test with C3a receptor [1] is reported as “did not inhibit the response to C3a”. Besides, in the test on C3a receptor [2] (LPS 1 μg/ml + hBD3 100 nM, then C3a 10 nM), the “effect of mixture of E. coli-LPS and hBD3 on C3a-induced Ca2+ mobilization” value is given as “not affected”. Besides, the “effect of E. coli-LPS on C3a-induced Ca2+ response” value with C3a receptor [2] (LPS 1 μg/ml preincubated, C3a 10 nM) was “no effect”. For the same substance, the “effect of E. coli-LPS on C3a-induced Ca2+ response (LL-37 experiment)” value in the test on C3a receptor [2] (LPS 10 μg/ml, pre-incubated or mixed with LL-37 1 μM, C3a 10 nM) is “no effect on the response to C3a”.

With “Human β-defensin3 (GIINTLQKYYCRVRGGRCAVLSCLPKEEQIGKCSTRGRKCCRRKK; not fully specified; ends and bridges not checked; UniProt P81534 23-67, looked up) [hBD3]”, in test [3], the “effect of E. coli-LPS on HDP-induced mast cell degranulation (summary)” value is reported as “almost complete inhibition”. Further, the “effect of E. coli-LPS on hBD3-induced degranulation” value in test [3] (LAD2, LPS 1 and 10 μg/ml, hBD3 100 nM, mean ± SEM of three experiments) is “substantial inhibition”. Besides, in the test on macrophages, the “inhibition of LPS-induced cytokine generation in macrophages, hBD3” value was “inhibit LPS-induced cytokine generation in macrophages”. For the same substance, the “effect of E. coli-LPS on HDP-induced Ca2+ mobilization (summary)” value in test [4] is recorded as “almost complete inhibition”. In addition, the “effect of premixed E. coli-LPS on hBD3-induced Ca2+ response” value in test [4] (LAD2, LPS 1 μg/ml premixed with hBD3 100 nM) is on record as “to the same extent as the 2 min pre-incubation protocol”. The “effect of E. coli-LPS preincubation on hBD3-induced Ca2+ response” value in test [4] (LAD2, LPS 1 μg/ml, 2 min preincubation, hBD3 100 nM) was “complete inhibition”. The “intracellular Ca2+ response in LAD2 cells” value in test [4] (hBD3 100 nM, not back to basal level even after 5 min) is given as “sustained intracellular Ca^2+ response”. The “Ca2+ mobilization in untransfected RBL-2H3 cells, earlier work” value in test [5] is recorded as “unresponsive”. The “degranulation in untransfected RBL-2H3 cells, earlier work” value in test [6] is reported as “unresponsive”.

As for “LL-37: human cathelicidin, host defense peptide”, in test [3], the “effect of E. coli-LPS on HDP-induced mast cell degranulation (summary)” value is “almost complete inhibition”. Also, the “effect of E. coli-LPS on LL-37-induced degranulation” value in test [3] (LAD2, LPS 10 μg/ml, LL-37 1 μM, three experiments) was “blocked”. Moreover, the “effect of E. coli-LPS on HDP-induced Ca2+ mobilization (summary)” value in test [4] is “almost complete inhibition”. Moreover, the “effect of E. coli-LPS on LL-37-induced Ca2+ mobilization” value in test [4] (LAD2, LPS 10 μg/ml, 2 min pre-incubation or added simultaneously, LL-37 1 μM) is listed as “ablated”. The “Ca2+ mobilization in untransfected RBL-2H3 cells, earlier work” value in test [5] is listed as “unresponsive”. For the same substance, the “degranulation in untransfected RBL-2H3 cells, earlier work” value in test [6] is given as “unresponsive”.
